This note sets out measurements from the RNAGym collection of RNA variant scans (doi:10.1126/science.aae0568).

B1: tRNA (parent)
chain: GUUCCGUUGGCGUAAUGGUAACGCGUCUCCCUCCUAAGGAGAAGACUGCGGGUUCGAGUCCCGUACGGAACG

This sample holds only a part of the variants without activity.

This data set covers variants of B1. As to the kind of experiment: yeast fitness relative to wild type (ratio to wild type); higher = fitter; tRNA-Arg(CCU), competitive growth, 37 C, YPD. Put shortly:
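The tRNA-Arg(CCU) gene variants were made by chemical synthesis with a 3% per-site mutation rate at 69 sites and inserted at the native genomic locus of Saccharomyces cerevisiae. After pooling, the strains were competed in YPD at 37°C for 24 hours in six parallel replicates. Gene amplicons from the start population and each end population were read by 100-nucleotide paired-end sequencing, and Darwinian fitness relative to wild type was taken from genotype frequency changes. Genotypes needed ≥ 100 starting reads, and estimates < 0.5 were set to 0.5.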
On to U7G A43G C60U C62U A70C, for which the yeast fitness is at most 0.5. Then U7G G9A C30G G51C, with at most 0.5. Then U7G G56C C60U G67C, with at most 0.5; and U7C U26C U53A, with at most 0.5; and U7C G63A, with 0.856. For U7G C29U C31U G38C, the yeast fitness is at most 0.5.

Turning to U7C U32A U53A, the yeast fitness was 0.576. The same measure for U7C G39C C46U C49U G56A G68C: at most 0.5; for U7G C11U G12C C33U C61G C62G: at most 0.5. The same measure for U7C G41A A42C: 0.543. Then U7G C11G C34U G41A A70U, with at most 0.5. In the case of U7G A45U C55A, the yeast fitness was at most 0.5. In the case of U7G C27G U32C A36G, the yeast fitness is at most 0.5. With U7C U47C U64G G68C, the yeast fitness was at most 0.5. Then U7G C22U C24G A65U C66U, with at most 0.5; and U7G C22U C24U U53A, with at most 0.5. The same measure for U7G C49U A57U: at most 0.5; for U7G C34A G44C G51A C62A: at most 0.5; for U7G G10C C29A C55U A69U: 0.534. Then U7G G9A C31G A36G G68C, with at most 0.5; and U7G G25C G67A, with 0.682; and U7C U26G A36C G50C, with 0.781. On to U7C U8G C27A A69U, for which the yeast fitness is at most 0.5. For U7G A15C A21C U28A G51A C60U C62U, the yeast fitness came out at 0.653. Consider U7G C11G U32A U53G, for which the yeast fitness was at most 0.5. Then U7C U26C A36G A42G G48C A65C, with at most 0.5; and U7G A15G C33G A69U, with at most 0.5. Then U7C U53A, with 0.655; and U7C G67A A70U, with at most 0.5. The same measure for U7C G12A U13C U26C: 0.565; for U7C U16G A20G U26C C49G: at most 0.5.

For U7G A42U U53A, the yeast fitness was at most 0.5. For U7G C27G U32C U35C A36G U53A G56A, the yeast fitness is at most 0.5. Then U7C U8A G23A, with at most 0.5.

For U7G G23U C27G U28G C60A, the yeast fitness is at most 0.5. The same measure for U7G G41A G48A: 0.911. Then U7C U8C U26G, with at most 0.5; and U7C U32C, with 0.776; and U7G A14G C22U G23A G38A C55A, with at most 0.5.

Consider U7C G23A G56C G68A, for which the yeast fitness was at most 0.5. On to U7G A43U U64C, for which the yeast fitness was 0.546. Then U7G G23A A36U G39C, with at most 0.5; and U7G G50A, with 0.858; and U7C G12A G41A A42C G50C A70G, with 0.53. Then U7G A21C G44C C66U, with at most 0.5. The same measure for U7G A43U C61G: at most 0.5. With U7G C31U G39A C55U G68C, the yeast fitness was at most 0.5. Then U7G C22A U53C, with at most 0.5; and U7C U47C, with 0.895. Then U7G A65C, with 0.998; and U7C G17C U19C C24G G48C G51C U53C A57U C66U, with 0.575; and U7C U26C C31G U35C C46A C66A, with at most 0.5. The same measure for U7G C55U G56C G63U: 0.602; for U7G C29G C30U C46U: 0.534; for U7C G48C A70C: 0.6. Take U7G C34A G44C G51A: the yeast fitness was at most 0.5. As for U7G G39A C55U U59G G68C, the yeast fitness was at most 0.5. Then U7G G10C C22G, with at most 0.5; and U7G G10C A43U C55U, with at most 0.5; and U7C G58C, with 0.781. The same measure for U7C G58A: 1.06; for U7G C11G C34U G41A A57U C66U: at most 0.5; for U7G A15G C27A: 0.567. The same measure for U7G A15G C27U G68A: at most 0.5. Take U7C G12A A45C C61G A65C: the yeast fitness is at most 0.5. As for U7G A57G C60U, the yeast fitness worked out at 0.62. The same measure for U7G C29G U35C C46U: at most 0.5. Then U7C U28A G48C A69U A70U, with at most 0.5; and U7G U8A A14G, with 0.525; and U7G A14G C22U G38A, with 0.534. The same measure for U7G C22U U26C U64G G67C: at most 0.5. In the case of U7G G39C A70U, the yeast fitness worked out at 0.553. As to U7G A21C, the yeast fitness was 0.588. On to U7G A21U, for which the yeast fitness was determined as 0.717. The same measure for U7G A21G: 0.816; for U7C G12C A20C: 0.632; for U7G U8A U32C G51C C60U C61U C62U: 0.599. The same measure for U7G C66A: 0.573. Then U7G C66U, with 0.893. Regarding U7C G25C U47C, the yeast fitness was found to be 0.622. The same measure for U7C G18C A37G G51C: 0.697; for U7C U59A: 0.765; for U7C U13C: 0.836. Then U7C U13G C30U, with at most 0.5. The same measure for U7C U16A: 0.812. Regarding U7G A15U, the yeast fitness came to 0.592. Then U7G A15C, with 0.653; and U7G G9A C31G A36G C62U, with at most 0.5.

For the variant U7C U16A C24G G41C, the yeast fitness is at most 0.5.

Consider U7G C11G C34U G41A U54C U64C, for which the yeast fitness was at most 0.5. The same measure for U7C U47G U59A C66A A70C: at most 0.5; for U7G A21C U26C G44C: at most 0.5. Then U7C U16G U28A, with at most 0.5; and U7G G52A, with 0.723.

As for U7C G41A A42C G50C C66U, the yeast fitness was found to be 0.548. Then U7G A21C A42U C66U, with at most 0.5; and U7C U16G G17A C49U U59C C62A, with at most 0.5; and U7G G25A, with 0.799. As for U7G A14G A20G U35G A43G U59A, the yeast fitness is at most 0.5. The same measure for U7G G63A A65G: 0.828; for U7G C11G C34U G41A G67U: at most 0.5. Then U7G A21C G44C G58C, with at most 0.5; and U7C G18A G50A U64A, with at most 0.5; and U7C G52A, with 0.69. Then U7G G51C, with 0.644; and U7G G39A, with 0.874; and U7G G39C, with 0.632. For U7C U64A G68U, the yeast fitness was at most 0.5.

For U7G A37U C46G, the yeast fitness was at most 0.5. On to U7G C27U C33U, for which the yeast fitness was at most 0.5.

As for U7G A57G G68U, the yeast fitness is at most 0.5.

Turning to U7G G41C C49G U59G G63A C66U, the yeast fitness is at most 0.5. For the variant U7C G17A C22U, the yeast fitness is 0.651. The same measure for U7G C33A A69G: 0.598; for U7G C33U C55G: at most 0.5.

For the variant U7G C34U, the yeast fitness worked out at 0.588. With U7G C34G, the yeast fitness turned out to be 0.649.

U7G A15G U19C A21G G41A C55A: the yeast fitness stood at 0.575. For the variant U7G A36C G41A U53C, the yeast fitness is at most 0.5.

Turning to U7C G18A C31A, the yeast fitness came out at 0.541. The same measure for U7G A14C: 0.532. The same measure for U7G A14G: 0.911; for U7C U64G: 0.809; for U7G C60A A69G: at most 0.5. The same measure for U7G A14U U19A C22U C60G: at most 0.5. Regarding U7G C61U G63A C66A, the yeast fitness is at most 0.5. Then U7G C11G A21G C34U G41A, with at most 0.5; and U7G C27A A36C A42U, with 0.532; and U7G G38C, with 0.591.

With U7C G56U A65U G68C, the yeast fitness is at most 0.5. Then U7G C30G, with 0.509; and U7G C30A, with 0.721; and U7G C30U, with 0.895.

With U7C G44A, the yeast fitness came out at 0.807. Then U7C U54C C55G, with 0.655.

For the variant U7G C11G C34U G41A A65G, the yeast fitness is at most 0.5. As to U7G C11G C34U G41A A65C, the yeast fitness is at most 0.5. Turning to U7G C11G, the yeast fitness amounted to 0.692. Then U7G C11U, with 0.807. Then U7C G10C C61G C62U, with at most 0.5; and U7G C29G C61U G68A, with at most 0.5. For the variant U7C G68U, the yeast fitness is 0.674. Then U7G A20C A42C, with at most 0.5; and U7G A20G A70G, with 0.615.

Consider U7C G25A U59C A69C, for which the yeast fitness is at most 0.5. For the variant U7C G25A, the yeast fitness came out at 1.04. The same measure for U7C G25C: 0.822. Then U7G A40U A43U G44A A45U U53A, with 0.61; and U7G A37U A65G, with 0.699; and U7G G12C A14C A15G A37C A57U, with at most 0.5. For U7G C49A, the yeast fitness amounted to 0.665. Then U7G G18C, with 0.686.

Regarding U7C G12A C24U C49A, the yeast fitness was at most 0.5. The same measure for U7G A21C G48C C55U G56A: at most 0.5; for U7G A36U A70U: 0.544; for U7G C34A A36U G52A C60A: at most 0.5. The same measure for U7G C27G U28G G39C A42G: at most 0.5; for U7C G58A G67A: 0.62; for U7G C61U C66A: 0.626. Then U7G C22G G50A G67A, with at most 0.5; and U7C U54C, with 0.821. In the case of U7C U54G, the yeast fitness was 0.535. For the variant U7G G63A, the yeast fitness stood at 0.888. As to U7C U8G, the yeast fitness was determined as 0.697. Then U7C U8C, with 0.976. The same measure for U7C G25A U47C U64G G68C: at most 0.5; for U7G G25C A40U: 0.556.
